Experimental data published in ChEMBL document CHEMBL4196059, “Design, synthesis, and biological evaluation of stable β6.3-Helices: Discovery of non-hemolytic antibacterial peptides” (Eur J Med Chem, 2018).
The source made the active and inactive calls. No cut-off for these calls is given here.

How the values were obtained:
Klebsiella pneumoniae = experiment: Growth inhibition of multidrug-resistant Klebsiella pneumoniae ATCC 700603 at 32 ug/ml after 18 hrs; type: functional; settings: ATCC 700603, 18 h, read-out: GI
In short: (§1)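 Mid-log cultures in cation-adjusted Mueller Hinton broth were added at 5×10^5 CFU/mL to wells at a final compound concentration of 32 μg/mL. Plates stood at 37 °C for 18 h. Growth was read by OD600, and % inhibition was computed against media-only and untreated-bacteria controls.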

Escherichia coli = experiment: Growth inhibition of Escherichia coli ATCC 25922 at 32 ug/ml after 18 hrs; type: functional; settings: ATCC 25922, 18 h, read-out: GI
In short: (§2)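 Mid-log cultures were prepared as above and seeded at 5×10^5 CFU/mL with compound at a final 32 μg/mL, then held static at 37 °C for 18 h. Growth was read as OD600. Percent inhibition was calculated against media-only and bacteria-only controls on the same plate.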

Staphylococcus aureus = experiment: Growth inhibition of methicillin-resistant Staphylococcus aureus ATCC 43300 at 32 ug/ml after 18 hrs; type: functional; settings: ATCC 43300, 18 h, read-out: GI; in short: as §1
Pseudomonas aeruginosa = experiment: Growth inhibition of Pseudomonas aeruginosa ATCC 27853 at 32 ug/ml after 18 hrs; type: functional; settings: ATCC 27853, 18 h, read-out: GI; in short: as §2
Acinetobacter baumannii = experiment: Growth inhibition of Acinetobacter baumannii ATCC 19606 at 32 ug/ml after 18 hrs; type: functional; settings: ATCC 19606 = CIP 70.34 = JCM 6841, 18 h, read-out: GI; in short: as §2
Cryptococcus neoformans = experiment: Growth inhibition of Cryptococcus neoformans H99 ATCC 208821 at 32 ug/ml after 24 hrs by resazurin dye-based microspectrophotometric assay; type: functional; settings: var. grubii H99 ATCC 208821, 24 h, read-out: GI
In short: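 Yeasts were grown 3 days on YPD agar at 30 °C, suspended from five colonies and diluted in YNB broth to a final 2.5×10^3 CFU/mL. Compound at a final 32 μg/mL; incubated 24 h at 35 °C without shaking. C. albicans was read at OD530. C. neoformans was read as OD600–570 after resazurin (0.001% final) and a further 2 h at 35 °C. Fluconazole was the standard.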

Candida albicans = experiment: Growth inhibition of Candida albicans ATCC 90028 at 32 ug/ml after 24 hrs by OD530 light-scattering microspectrophotometric method; settings: ATCC 90028, 24 h, read-out: GI
Lipid bilayer = experiment: Induction of pore formation in POPC vesicles at 20 uM after 3 hrs by carboxyfluorescein dye leakage assay; settings: in the assay text read “after 3 mins” for “after 3 hrs”
In short: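 POPC or DOPC liposomes were hydrated in 10 mM HEPES, 100 mM KCl, pH 7.4, containing 50 mM carboxyfluorescein. Size was checked by dynamic light scattering, and vesicles were used at 2.2×10^10 per mL. Peptide at 20 μM was equilibrated with vesicles for 3 min, and dye leakage was measured.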

[1] = Hemolytic activity against human RBC at 100 uM after 1 hr by Drabkin's assay relative to control; type: ADME, cell-based, Erythrocyte; settings: human red blood cells (erythrocytes), read-out: Activity
[2] = Hemolytic activity against human RBC at 25 uM after 1 hr by Drabkin's assay relative to control; type: ADME, cell-based, Erythrocyte; settings: human red blood cells (erythrocytes), read-out: Activity
[3] = Hemolytic activity against human RBC at 0.78 uM after 1 hr by Drabkin's assay relative to control; type: ADME, cell-based, Erythrocyte; settings: human red blood cells (erythrocytes), read-out: Activity
[4] = Hemolytic activity against human RBC at 3.125 uM after 1 hr by Drabkin's assay relative to control; type: ADME, cell-based, Erythrocyte; settings: human red blood cells (erythrocytes), read-out: Activity
[5] = Hemolytic activity against human RBC at 50 uM after 1 hr by Drabkin's assay relative to control; type: ADME, cell-based, Erythrocyte; settings: human red blood cells (erythrocytes), read-out: Activity
[6] = Hemolytic activity against human RBC at 0.39 uM after 1 hr by Drabkin's assay relative to control; type: ADME, cell-based, Erythrocyte; settings: human red blood cells (erythrocytes), read-out: Activity
[7] = Hemolytic activity against human RBC at 1.56 uM after 1 hr by Drabkin's assay relative to control; type: ADME, cell-based, Erythrocyte; settings: human red blood cells (erythrocytes), read-out: Activity
[8] = Hemolytic activity against human RBC at 12.5 uM after 1 hr by Drabkin's assay relative to control; type: ADME, cell-based, Erythrocyte; settings: human red blood cells (erythrocytes), read-out: Activity
Erythrocyte = experiment: Hemolytic activity against human RBC after 1 hr by Drabkin's assay; type: ADME, cell-based
[9] = Hemolytic activity against human RBC at 6.25 uM after 1 hr by Drabkin's assay relative to control; type: ADME, cell-based, Erythrocyte; settings: human red blood cells (erythrocytes), read-out: Activity

| Structure (SMILES) | inhibition of growth at 32 µg/mL (Klebsiella pneumoniae) [%] | inhibition of growth at 32 µg/mL (Escherichia coli) [%] | inhibition of growth at 32 µg/mL (Staphylococcus aureus) [%] | inhibition of growth at 32 µg/mL (Pseudomonas aeruginosa) [%] | inhibition of growth at 32 µg/mL (Acinetobacter baumannii) [%] | inhibition of growth at 32 µg/mL (Cryptococcus neoformans) [%] | inhibition of growth at 32 µg/mL (Candida albicans) [%] | Activity (Lipid bilayer) | hemolysis at 1 h, 100 µM [1] [%] | hemolysis at 1 h, 25 µM [2] [%] | hemolysis at 1 h, 0.78 µM [3] [%] | hemolysis at 1 h, 3.125 µM [4] [%] | hemolysis at 1 h, 50 µM [5] [%] | hemolysis at 1 h, 0.39 µM [6] [%] | hemolysis at 1 h, 1.56 µM [7] [%] | hemolysis at 1 h, 12.5 µM [8] [%] | Activity (Erythrocyte) | hemolysis at 1 h, 6.25 µM [9] [%] |
| --- | --- | --- | --- | --- | --- | --- | --- | --- | --- | --- | --- | --- | --- | --- | --- | --- | --- | --- |
| O=C(OCc1ccccc1)N1CCCN1C(=O)[C@@H]1CCCN1C(=O)N1CCCN1C(=O)[C@@H]1CCCN1C(=O)N1CCCN1C(=O)[C@@H]1CCCN1C(=O)N1CCCN1C(=O)[C@@H]1CCCN1C(=O)N1CCCN1C(=O)[C@@H]1CCCN1C(=O)N1CCCN1C(=O)[C@@H]1CCCN1C(=O)N1CCCN1C(=O)[C@@H]1CCCN1C(=O)N1CCCN1C(=O)[C@@H]1CCCN1 | 14.8 | 14.8 | 28.6 | -2.53 | 38.4 | 0.967 | 4.07 | inactive |  |  |  |  |  |  |  |  |  |  |
| CC(C)(C)OC(=O)[C@@H]1CCCN1C(=O)N1CCCN1C(=O)[C@@H]1CCCN1C(=O)N1CCCN1C(=O)[C@@H]1CCCN1C(=O)N1CCCN1C(=O)[C@@H]1CCCN1C(=O)N1CCCN1C(=O)[C@@H]1CCCN1C(=O)N1CCCN1C(=O)[C@@H]1CCCN1C(=O)N1CCCN1C(=O)[C@@H]1CCCN1C(=O)N1CCCN1C(=O)[C@@H]1CCCN1C(=O)N1CCCN1 [listing 1 of 2 here] | 5.27 | 5.27 | 20.7 | -8.18 | 17.8 | -3.43 | 2.92 |  |  |  |  |  |  |  |  |  |  |  |
| CC(C)(C)OC(=O)[C@@H]1CCCN1C(=O)N1CCCN1C(=O)[C@@H]1CCCN1C(=O)N1CCCN1C(=O)[C@@H]1CCCN1C(=O)N1CCCN1C(=O)[C@@H]1CCCN1C(=O)N1CCCN1C(=O)[C@@H]1CCCN1C(=O)N1CCCN1C(=O)[C@@H]1CCCN1C(=O)N1CCCN1C(=O)[C@@H]1CCCN1C(=O)N1CCCN1C(=O)[C@@H]1CCCN1C(=O)N1CCCN1.Cl |  |  |  |  |  |  |  |  | -0.181 | -0.271 | -0.903 | -0.361 | 0 | -0.181 | 0 | 0.181 | Dose-dependent effect | 0 |
| Cl.O=C(OCc1ccccc1)N1CCCN1C(=O)[C@@H]1CCCN1C(=O)N1CCCN1C(=O)[C@@H]1CCCN1C(=O)N1CCCN1C(=O)[C@@H]1CCCN1C(=O)N1CCCN1C(=O)[C@@H]1CCCN1 | 0.27 | 0.27 | 23.8 | -10.1 | 34.9 | -1.33 | 4.48 |  | 0.045 |  |  |  | -0.013 |  |  |  | Dose-dependent effect |  |
| CN1CCCN1C(=O)[C@@H]1CCCN1C(=O)N1CCCN1C(=O)[C@@H]1CCCN1C(=O)N1CCCN1C(=O)[C@@H]1CCCN1C(=O)N1CCCN1C(=O)[C@@H]1CCCN1C(=O)N1CCCN1C(=O)[C@@H]1CCCN1C(=O)N1CCCN1C(=O)[C@@H]1CCCN1C(=O)N1CCCN1C(=O)[C@@H]1CCCN1C(=O)N1CCCN1C(=O)[C@@H]1CCCN1C(=O)N1CCCN1C(=O)OCc1ccccc1 | 3.93 | 3.93 | 25.1 | -3.91 | -6.74 | -5.68 | 3.49 |  |  |  |  |  |  |  |  |  |  |  |
| O=C([C@@H]1CCCN1C(=O)N1CCCN1C(=O)[C@@H]1CCCN1C(=O)N1CCCN1C(=O)[C@@H]1CCCN1C(=O)N1CCCN1C(=O)[C@@H]1CCCN1C(=O)N1CCCN1C(=O)[C@@H]1CCCN1C(=O)N1CCCN1C(=O)[C@@H]1CCCN1C(=O)N1CCCN1C(=O)[C@@H]1CCCN1C(=O)N1CCCN1C(=O)[C@@H]1CCCN1)N1CCCN1 | 1.9 | 1.9 | 22.8 | -6.95 | -4.27 | -2.7 | 2.38 |  |  |  |  |  |  |  |  |  |  |  |
| CC(C)(C)OC(=O)[C@@H]1CCCN1C(=O)N1CCCN1C(=O)[C@@H]1CCCN1C(=O)N1CCCN1C(=O)[C@@H]1CCCN1C(=O)N1CCCN1C(=O)[C@@H]1CCCN1C(=O)N1CCCN1C(=O)[C@@H]1CCCN1C(=O)N1CCCN1C(=O)[C@@H]1CCCN1C(=O)N1CCCN1C(=O)[C@@H]1CCCN1C(=O)N1CCCN1C(=O)[C@@H]1CCCN1C(=O)N1CCCN1 [listing 2 of 2 here] |  |  |  |  |  |  |  | inactive |  |  |  |  |  |  |  |  |  |  |
| CC(C)(C)OC(=O)[C@@H]1CCCN1C(=O)N1CCCN1C(=O)[C@@H]1CCCN1C(=O)N1CCCN1C(=O)[C@@H]1CCCN1C(=O)N1CCCN1C(=O)[C@@H]1CCCN1C(=O)N1CCCN1 | 4.07 | 4.06 | 5.04 | 4.45 | -8.79 | -4.84 | 4.64 | inactive |  |  |  |  |  |  |  |  | Dose-dependent effect |  |
| CC(C)(C)OC(=O)N1CCC[C@H]1C(=O)N1CCCN1C(=O)N1CCC[C@H]1C(=O)N1CCCN1C(=O)N1CCC[C@H]1C(=O)N1CCCN1C(=O)N1CCC[C@H]1C(=O)N1CCCN1C(=O)OCc1ccccc1 |  |  |  |  |  |  |  |  | 0 | 0.227 | 0.189 | 0.038 | -0.379 | 0.227 | 0.189 | 0.038 | Dose-dependent effect | -0.152 |
| CC(C)(C)OC(=O)N1CCC[C@H]1C(=O)N1CCCN1C(=O)N1CCC[C@H]1C(=O)N1CCCN1C(=O)N1CCC[C@H]1C(=O)N1CCCN1C(=O)N1CCC[C@H]1C(=O)N1CCCN1 | 4.51 | 4.51 | 28.3 | -4.17 | 7.37 | -0.655 | 3.56 |  | 0.723 |  |  |  | 0.061 |  |  |  | Dose-dependent effect |  |
